# Activity calls are given as the source filed them.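 How the source made its calls: active means inhibition of at least 50%; inactive means inhibition below 50%.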
# Target: Diacylglycerol lipase-beta (Mus musculus) (UniProt Q91WC9)
# Test: blocking of probe labeling on DAGLb – biochemical, gel-based fluorescence, overexpressed mouse, set 3, late-stage follow-up (AID 602300)
# Settings: HEK293T membrane mDAGLb, gel ABPP fluorescence; at 1 µM; active compounds read high
# Outline: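 assay system = mouse DAGLb overexpressed in transiently transfected HEK293T cell membrane proteome | medium = Dulbecco's PBS (DPBS) | schedule = 30 min compound preincubation, then 30 min probe labelling, 37 °C | measured by = in-gel fluorescence, band IOD | read-out basis = percent inhibition of DAGLb band versus DMSO and blank-gel references | controls = DMSO high, blank gel low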
# Chain of Diacylglycerol lipase-beta (Mus musculus) (Q91WC9 whole entry, looked up): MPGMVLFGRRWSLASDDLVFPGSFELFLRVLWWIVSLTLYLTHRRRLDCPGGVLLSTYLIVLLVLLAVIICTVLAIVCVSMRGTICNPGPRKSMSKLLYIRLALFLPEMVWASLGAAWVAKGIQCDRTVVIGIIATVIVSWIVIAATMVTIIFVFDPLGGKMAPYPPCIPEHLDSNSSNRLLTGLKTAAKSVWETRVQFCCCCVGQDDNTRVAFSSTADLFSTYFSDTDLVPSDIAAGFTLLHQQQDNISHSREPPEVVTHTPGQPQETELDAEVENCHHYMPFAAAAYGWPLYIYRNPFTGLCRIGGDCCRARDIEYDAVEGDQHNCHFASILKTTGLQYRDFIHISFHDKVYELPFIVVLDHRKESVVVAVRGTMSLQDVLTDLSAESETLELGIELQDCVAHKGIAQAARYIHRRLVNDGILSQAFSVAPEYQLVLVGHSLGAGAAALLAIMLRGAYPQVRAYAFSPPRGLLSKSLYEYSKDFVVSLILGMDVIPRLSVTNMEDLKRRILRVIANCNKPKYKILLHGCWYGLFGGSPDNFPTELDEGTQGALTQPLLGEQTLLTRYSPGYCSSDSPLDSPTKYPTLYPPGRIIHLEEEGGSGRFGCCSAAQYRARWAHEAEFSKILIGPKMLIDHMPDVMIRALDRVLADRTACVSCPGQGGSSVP
row,SMILES,inhibition
1,NC(=O)c1ccc(-c2ccc(-c3cn(C(=O)N4CCCCC4c4ccccc4)nn3)cc2)cc1 (configuration not stated),0% (inactive)
2,O=C(O)c1cccc(-c2ccc(-c3cn(C(=O)N4CCCCC4c4ccccc4)nn3)cc2)c1 (configuration not stated),6% (inactive)
3,O=C(O)c1ccc(-c2ccc(-c3cn(C(=O)N4CCCCC4CCc4ccccc4)nn3)cc2)cc1 (configuration not stated),1% (inactive)
4,O=C(O)c1cccc(-c2ccc(-c3cn(C(=O)N4CCCCC4CCc4ccccc4)nn3)cc2)c1 (configuration not stated),4% (inactive)
5,O=C(c1ccc(-c2ccc(-c3cn(C(=O)N4CCCCC4Cc4ccccc4)nn3)cc2)cc1)N1CCCCC1 (configuration not stated),39% (inactive)
6,O=C(c1ccc(-c2ccc(-c3cn(C(=O)N4CCCCC4c4ccccc4)nn3)cc2)cc1)N1CCCCC1 (configuration not stated),0% (inactive)
7,O=C(O)c1cccc(-c2ccc(-c3cn(C(=O)N4CCCCC4Cc4ccccc4)nn3)cc2)c1 (configuration not stated),50%
8,O=C(N1CCCCC1c1ccccc1)n1cc(-c2ccc(-c3ccc(CO)cc3)cc2)nn1 (configuration not stated),0% (inactive)
9,O=C(N1CCCCC1c1ccccc1)n1cc(-c2ccc(-c3cccc(CO)c3)cc2)nn1 (configuration not stated),0% (inactive)
10,O=C(N1CCCCC1c1ccccc1)n1cc(-c2ccc(-c3ccccc3CO)cc2)nn1 (configuration not stated),0% (inactive)
11,O=C(c1cccc(-c2ccc(-c3cn(C(=O)N4CCCCC4c4ccccc4)nn3)cc2)c1)N1CCCCC1 (configuration not stated),0% (inactive)
12,O=C(N1CCCCC1Cc1ccccc1)n1cc(-c2ccc(-c3cccc(CO)c3)cc2)nn1 (configuration not stated),84%

# Reference: PubChem BioAssay AID602300 (The Scripps Research Institute Molecular Screening Center, 2012)
